From ChEMBL document CHEMBL4414560, “Goniolanceolatins A-H, Cytotoxic Bis-styryllactones from Goniothalamus lanceolatus” (J Nat Prod, 2019)
pIC50: −log10 of the molar value.

Key:
NCI-H23 = test: Cytotoxicity against human NCI-H23 cells assessed as reduction in cell viability incubated fpr 72 hrs by celltiter-glo luminescent cell viability assay; format: functional, cell-based; conditions: NCI-H23, 72 h
Method in brief: (§1)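 Lung cancer lines received as gifts from the National Cancer Institute, Selangor, Malaysia, incubated at 37 °C, 5% CO2. Cells plated for 24 h, then drug-exposed for 72 h. Luminescent CellTiter-Glo viability read-out. IC50 is the concentration killing 50% of cells, reported as mean ± S.D. from at least three independent experiments. Cisplatin-treated cells used for validation.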

CCD-841CoN = test: Cytotoxicity against human CCD-841-CoN cells assessed as reduction in cell viability incubated fpr 72 hrs by celltiter-glo luminescent cell viability assay; format: cell-based
Method in brief: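 Noncancerous colorectal CCD 841 CoN cells kept in DMEM with 20% FBS, 100 IU/mL penicillin and 100 μg/mL streptomycin at 37 °C, 5% CO2. Plated 24 h, then treated 72 h. Viability by CellTiter-Glo luminescence. IC50 is the 50%-kill concentration, given as mean ± S.D. from at least three independent experiments. Cisplatin used for validation.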

Caco-2 = test: Cytotoxicity against human Caco2 cells assessed as reduction in cell viability incubated fpr 72 hrs by celltiter-glo luminescent cell viability assay; format: functional, cell-based; conditions: Caco-2, 72 h
Method in brief: (§2)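 Cell lines from ATCC, grown in RPMI-1640 with 10% FBS, 100 IU/mL penicillin and 100 μg/mL streptomycin at 37 °C, 5% CO2. Seeded for 24 h, then exposed to compound for 72 h. Viability read by CellTiter-Glo luminescence. IC50 is the concentration killing 50% of cells, reported as mean ± S.D. of at least three independent experiments. Cisplatin-treated cells served for validation.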

HCC 2998 = test: Cytotoxicity against human HCC2998 cells assessed as reduction in cell viability incubated fpr 72 hrs by celltiter-glo luminescent cell viability assay; format: functional, cell-based; conditions: HCC 2998, 72 h; method in brief: as §2
Calu-1 = test: Cytotoxicity against human Calu1 cells assessed as reduction in cell viability incubated fpr 72 hrs by celltiter-glo luminescent cell viability assay; format: functional, cell-based; conditions: Calu-1, 72 h; method in brief: as §2
NCI-H1299 = test: Cytotoxicity against human NCI-H1299 cells assessed as reduction in cell viability incubated fpr 72 hrs by celltiter-glo luminescent cell viability assay; format: functional, cell-based; conditions: NCI-H1299, 72 h; method in brief: as §1
SW48 = test: Cytotoxicity against human SW48 cells assessed as reduction in cell viability incubated fpr 72 hrs by celltiter-glo luminescent cell viability assay; format: functional, cell-based; conditions: SW48, 72 h; method in brief: as §2
MRC5 = test: Cytotoxicity against human MRC5 cells assessed as reduction in cell viability incubated fpr 72 hrs by celltiter-glo luminescent cell viability assay; format: cell-based; conditions: MRC5, 72 h; method in brief: as §2
A549 = test: Cytotoxicity against human A549 cells assessed as reduction in cell viability incubated fpr 72 hrs by celltiter-glo luminescent cell viability assay; format: functional, cell-based; conditions: A549, 72 h; method in brief: as §2
HCT-116 = test: Cytotoxicity against human HCT116 cells assessed as reduction in cell viability incubated fpr 72 hrs by celltiter-glo luminescent cell viability assay; format: functional, cell-based; conditions: HCT-116, 72 h; method in brief: as §2

SMILES	pIC50 (NCI-H23)	pIC50 (CCD-841CoN)	pIC50 (Caco-2)	pIC50 (HCC 2998)	pIC50 (Calu-1)	pIC50 (NCI-H1299)	pIC50 (SW48)	pIC50 (MRC5)	pIC50 (A549)	pIC50 (HCT-116)
CC(=O)O[C@@H](c1ccccc1)[C@@H](O[C@@H]1[C@@H]2C[C@@H](CC(=O)O2)O[C@H]1c1ccccc1)[C@@H]1CC=CC(=O)O1	5.03	< 4.00	< 5.00	< 5.00	< 5.00	< 5.00	< 5.00	< 4.00	< 5.00	5.02
O=C1C=CC[C@@H]([C@H](O)[C@H](O[C@@H](c2ccccc2)[C@@H](O)[C@@H]2CC=CC(=O)O2)c2ccccc2)O1	5.49	< 4.00	< 5.00	5.54	5.27	5.15	5.39	< 4.00	5.11	5.23
O=C1C=CC[C@@H]([C@H](O)[C@@H](O[C@H]([C@@H]2CC=CC(=O)O2)[C@@H](O)c2ccccc2)c2ccccc2)O1	5.28	< 4.00	< 5.00	< 5.00	5.12	5.02	5.26	< 4.00	< 5.00	5.10
CC(=O)O[C@@H]([C@@H]1CC=CC(=O)O1)[C@H](O[C@@H](c1ccccc1)[C@@H](O)[C@@H]1CC=CC(=O)O1)c1ccccc1	5.59	< 4.00	5.15	< 5.00	5.66	5.34	5.39	< 4.00	5.19	5.39
